Among the data in ChEMBL document CHEMBL3877249, “Novel 2-aryl-4-(4'-hydroxyphenyl)-5H-indeno[1,2-b]pyridines as potent DNA non-intercalative topoisomerase catalytic inhibitors” (Eur J Med Chem, 2017) are inhibition, IC50 and Activity values, retold here.

Structures can show the parent of a compound that is named as a salt. The source made the active and inactive calls. The rule behind the calls is not given here. Some results are limits rather than exact numbers.

The target in experiment [1] is DNA topoisomerase 2-alpha (Homo sapiens) (UniProt P11388). The experiment is described as follows: Inhibition of human DNA topoisomerase-2alpha at 20 uM using supercoiled pBR322 DNA as substrate after 30 mins by ethidium bromide staining based agarose gel electrophoresis relative to control. In outline: (§1)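 Human topo IIα, 1 unit set by full relaxation of pBR322, with 100 ng pBR322 for 30 min in 10 mM Tris-HCl pH 7.9, 50 mM NaCl, 5 mM MgCl2, 1 mM EDTA and BSA. Stop was with EDTA. Screening was at 100 µM, with retest at 20 µM if inhibition exceeded 30%. Gel was 1% agarose at 25 V for 4 h in TAE, stained with ethidium bromide. Mean ± S.D. from three experiments in triplicate.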
DNA topoisomerase 2-alpha (Homo sapiens), sequence (P11388 whole entry): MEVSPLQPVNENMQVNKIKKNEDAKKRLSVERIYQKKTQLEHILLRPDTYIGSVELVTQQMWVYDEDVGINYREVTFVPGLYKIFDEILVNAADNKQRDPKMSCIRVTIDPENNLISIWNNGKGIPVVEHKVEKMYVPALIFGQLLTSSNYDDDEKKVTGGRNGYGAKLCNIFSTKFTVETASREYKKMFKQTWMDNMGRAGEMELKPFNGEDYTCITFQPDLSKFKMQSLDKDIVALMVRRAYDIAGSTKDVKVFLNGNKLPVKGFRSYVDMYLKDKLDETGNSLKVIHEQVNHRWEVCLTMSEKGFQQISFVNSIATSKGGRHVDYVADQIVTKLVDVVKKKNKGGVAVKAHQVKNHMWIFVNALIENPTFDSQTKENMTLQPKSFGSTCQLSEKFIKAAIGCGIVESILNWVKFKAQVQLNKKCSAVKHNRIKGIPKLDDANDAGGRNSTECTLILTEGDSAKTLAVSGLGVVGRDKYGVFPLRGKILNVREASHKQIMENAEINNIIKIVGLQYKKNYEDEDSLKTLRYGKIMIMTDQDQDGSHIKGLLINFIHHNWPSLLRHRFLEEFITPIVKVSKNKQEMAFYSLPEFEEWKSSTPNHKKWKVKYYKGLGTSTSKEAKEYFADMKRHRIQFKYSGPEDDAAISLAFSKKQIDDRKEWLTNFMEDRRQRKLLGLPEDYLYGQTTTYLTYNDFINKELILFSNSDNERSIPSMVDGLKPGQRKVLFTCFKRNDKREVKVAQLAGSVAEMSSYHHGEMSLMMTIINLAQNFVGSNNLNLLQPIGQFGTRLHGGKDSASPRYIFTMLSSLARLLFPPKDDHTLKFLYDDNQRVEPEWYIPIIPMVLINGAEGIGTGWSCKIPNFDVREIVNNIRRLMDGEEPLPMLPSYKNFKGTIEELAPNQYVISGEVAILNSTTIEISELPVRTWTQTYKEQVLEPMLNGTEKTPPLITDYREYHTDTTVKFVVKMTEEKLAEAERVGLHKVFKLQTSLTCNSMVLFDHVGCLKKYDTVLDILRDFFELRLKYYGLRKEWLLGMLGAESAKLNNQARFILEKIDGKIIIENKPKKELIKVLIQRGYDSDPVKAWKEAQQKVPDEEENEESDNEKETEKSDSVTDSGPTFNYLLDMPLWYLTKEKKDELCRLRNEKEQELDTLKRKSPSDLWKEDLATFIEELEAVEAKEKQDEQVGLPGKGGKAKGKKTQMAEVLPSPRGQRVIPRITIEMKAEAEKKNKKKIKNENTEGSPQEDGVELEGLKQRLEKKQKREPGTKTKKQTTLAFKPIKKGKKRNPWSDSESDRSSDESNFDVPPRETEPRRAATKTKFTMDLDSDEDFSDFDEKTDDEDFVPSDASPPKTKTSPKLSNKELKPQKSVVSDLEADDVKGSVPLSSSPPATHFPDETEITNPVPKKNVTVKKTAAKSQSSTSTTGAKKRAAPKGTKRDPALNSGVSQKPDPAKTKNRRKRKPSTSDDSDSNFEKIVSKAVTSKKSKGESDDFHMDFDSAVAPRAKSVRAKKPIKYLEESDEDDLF

A short description of experiment [2]: Antiproliferative activity against human T47D cells after 72 hrs by CCK8 assay. The format is functional, cell-based. In outline: (§2)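 Cells seeded at 2–4 × 10^4 per well, grown overnight in medium with 10% FBS at 37 °C and 5% CO2. After 4 h FBS starvation they were exposed to graded compound concentrations for 72 h. CCK-8 was added for a further 4 h and absorbance read at 450 nm. IC50 came from a four-parameter logistic fit.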

The target in experiment [3] is DNA topoisomerase 2-alpha (Homo sapiens) (UniProt P11388). Kind of experiment: Inhibition of human DNA topoisomerase-2alpha at 100 uM using supercoiled pBR322 DNA as substrate after 30 mins by ethidium bromide staining based agarose gel electrophoresis relative to control. In outline: as §1
Experiment [4] deals with T1, DNA topoisomerase 1 (Homo sapiens) (UniProt P11387).
T1 sequence (whole entry): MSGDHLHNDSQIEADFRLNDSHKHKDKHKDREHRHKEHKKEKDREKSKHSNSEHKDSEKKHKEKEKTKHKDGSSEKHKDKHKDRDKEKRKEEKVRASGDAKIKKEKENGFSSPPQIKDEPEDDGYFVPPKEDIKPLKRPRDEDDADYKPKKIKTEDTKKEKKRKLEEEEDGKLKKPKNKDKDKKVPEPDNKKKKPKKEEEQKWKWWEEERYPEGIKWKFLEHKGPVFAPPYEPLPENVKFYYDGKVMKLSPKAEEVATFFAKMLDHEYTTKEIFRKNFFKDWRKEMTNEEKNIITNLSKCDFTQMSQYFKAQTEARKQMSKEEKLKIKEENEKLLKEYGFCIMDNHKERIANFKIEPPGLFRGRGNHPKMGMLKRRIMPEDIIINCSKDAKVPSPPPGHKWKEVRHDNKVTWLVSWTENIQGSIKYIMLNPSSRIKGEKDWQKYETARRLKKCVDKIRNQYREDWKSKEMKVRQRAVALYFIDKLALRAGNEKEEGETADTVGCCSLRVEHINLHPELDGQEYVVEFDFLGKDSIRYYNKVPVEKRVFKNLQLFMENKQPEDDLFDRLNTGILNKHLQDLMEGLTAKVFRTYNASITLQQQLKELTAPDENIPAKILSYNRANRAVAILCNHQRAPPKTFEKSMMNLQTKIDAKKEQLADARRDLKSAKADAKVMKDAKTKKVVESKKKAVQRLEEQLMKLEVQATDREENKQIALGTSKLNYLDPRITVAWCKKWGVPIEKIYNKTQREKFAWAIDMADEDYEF
The experiment is described as follows: Inhibition of human DNA topoisomerase-1 at 100 uM using supercoiled pBR322 DNA as substrate after 30 mins by ethidium bromide staining based agarose gel electrophoresis relative to control. In outline:
(§3)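 Recombinant human topo I, 1 unit (the amount that fully relaxes supercoiled pBR322), with 100 ng pBR322 DNA at 37 °C for 30 min in 10 mM Tris-HCl pH 7.9, 150 mM NaCl, 0.1% BSA. Compounds were screened at 100 µM, and those above 30% inhibition were retested at 20 µM. Products ran on 1% agarose at 15 V for 7 h in TAE with ethidium bromide staining. Mean ± S.D. from three experiments in triplicate.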

Experiment [5] is described as follows: Antiproliferative activity against human HeLa cells after 72 hrs by CCK8 assay. The format is functional, cell-based. In outline: as §2
Experiment [6] can be described thus: Antiproliferative activity against human HCT15 cells after 72 hrs by CCK8 assay. To be noted: HCT-15, 72 h. The format is functional, cell-based. In outline:
as §2

Experiment [7] has as its target T1, DNA topoisomerase 1 (Homo sapiens). Kind of experiment: Inhibition of human DNA topoisomerase-1 at 20 uM using supercoiled pBR322 DNA as substrate after 30 mins by ethidium bromide staining based agarose gel electrophoresis relative to control. In outline:
as §3

The nature of experiment [8]: Antiproliferative activity against human DU145 cells after 72 hrs by CCK8 assay. Type of experiment: functional, cell-based. Particulars: DU-145, 72 h. In outline: as §2
The nature of experiment [9]: Antiproliferative activity against HFL1 cells after 72 hrs by CCK8 assay. The format is cell-based. Particulars: Homo sapiens, HFL1, 72 h. In short, it runs like this: as §2
Experiment [10] is filed under the species Homo sapiens. Kind of experiment: Inhibition of DNA topoisomerase catalytic activity in human T47D nuclear extract at 50 uM using supercoiled pBR322 DNA as substrate after 24 hrs by ethidium bromide staining based agarose gel electrophoresis relative to control. In outline: (§4)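 T47D cells at 5 × 10^5 per 60 mm dish were grown to 80% confluence, washed with FBS-free medium and treated 24 h. Nuclear extracts were prepared in HEPES/MgCl2/KCl/DTT/NP40 buffer, then extracted with NaCl buffer. The amount of extract that fully relaxes 100 ng pBR322 at 37 °C in 20 min was set as the unit. Products were run on agarose in TAE and stained with ethidium bromide (0.5 µg/mL).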

A short description of experiment [11]: Antiproliferative activity against HEK293 cells after 72 hrs by CCK8 assay. Type of experiment: cell-based. To be noted: Homo sapiens, HEK293, 72 h. In short, it runs like this:
as §2

In experiment [12] the target is DNA topoisomerase 2-alpha (Homo sapiens) (UniProt P11388). The experiment is described as follows: Inhibition of human DNA topoisomerase-2alpha ATPase activity at 400 uM using supercoiled pBR322 DNA as substrate after 1 hr by malachite green dye based assay relative to control. In short, it runs like this: (§5)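 Topo IIα ATPase: 4 units of enzyme with 100 ng supercoiled pBR322 and 250 µM ATP in 10 mM Tris-HCl pH 7.9, 50 mM NaCl, 50 mM KCl, 5 mM MgCl2, 0.1 mM EDTA, 15 µg/mL BSA at 37 °C for 1 h. Malachite green reagent was then added for 30 min at room temperature, and released phosphate was read at 620 nm.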

Experiment [13] shares this target. The experiment is described as follows: Inhibition of human DNA topoisomerase-2alpha at 500 uM using supercoiled pBR322 DNA as substrate after 20 mins by ethidium bromide staining based agarose gel electrophoresis relative to control.
For experiment [14], the species on record is Homo sapiens. The experiment is described as follows: Inhibition of DNA topoisomerase catalytic activity in human T47D nuclear extract at 20 uM using supercoiled pBR322 DNA as substrate after 24 hrs by ethidium bromide staining based agarose gel electrophoresis relative to control. In short, it runs like this:
as §4

For experiment [15], the target named is DNA topoisomerase 2-alpha (Homo sapiens) (UniProt P11388). The experiment is described as follows: Inhibition of human DNA topoisomerase-2alpha ATPase activity at 200 uM using supercoiled pBR322 DNA as substrate after 1 hr by malachite green dye based assay relative to control. In short, it runs like this:
as §5

The target is the same in experiment [16]. Kind of experiment: Inhibition of human DNA topoisomerase-2alpha ATPase activity at 300 uM using supercoiled pBR322 DNA as substrate after 1 hr by malachite green dye based assay relative to control. In short, it runs like this:
as §5

Experiment [17] deals with T1, DNA topoisomerase 1 (Homo sapiens). The experiment is described as follows: Poison activity at human DNA topoisomerase-1 assessed as DNA intercalation by measuring DNA unwinding using pHOT1 DNA as substrate after 30 mins by ethidium bromide staining based agarose gel electrophoresis.

As for `Oc1ccccc1-c1cc(-c2ccco2)nc2c1Cc1ccccc1-2`, the inhibition amounted to 20% in [1], 58.7% in [3], 62.4% in [4] and 27.1% in experiment [7]. In addition, the IC50 in [2], in experiment [5], in experiment [6] and in [8] was greater than 50 µM in each case.
With `Oc1cccc(-c2cc(-c3ccsc3)nc3c2Cc2ccccc2-3)c1`, the inhibition in experiment [1] was 22%; in experiment [3], 75.5%; in experiment [4], 33.1%; in experiment [7], 0%. Besides, the IC50 in experiment [2] was determined as 1.52 µM; in experiment [5], 1.74 µM; in [6], 2.49 µM; in [8], 3.12 µM.
For `COc1cc([C@@H]2c3cc4c(cc3[C@@H](O[C@@H]3O[C@@H]5CO[C@@H](C)O[C@H]5[C@H](O)[C@H]3O)[C@H]3COC(=O)[C@H]23)OCO4)cc(OC)c1O` [ETOPOSIDE], the IC50 was 0.18 to 1.4 µM in [5]; 1.1 to 2.82 µM in experiment [6]; 87.6 µM in experiment [9]; 1.74 µM in experiment [11]; 0.02 to 13.1 µM in experiment [8]. In addition, the inhibition in experiment [10] amounted to 61.1%.
As for `Oc1ccc(-c2cc(-c3ccco3)nc3c2Cc2ccccc2-3)cc1`, the inhibition came to 92.2% in [1]; 95.1% in experiment [3]; 69.7% in experiment [4]; 0% in experiment [12]; 34.3% in [14]; 97% in [10]. In experiment [7], this compound returned an inhibition of 53.5%. Moreover, the IC50 in experiment [2] stood at 0.95 µM; in [5], 3.96 µM; in experiment [6], 3.12 µM; in experiment [9], 7.99 µM; in [11] it was 3.47 µM; in experiment [8], 3.74 µM. Besides, the inhibition result in [13] was “Active”.
For `c1ccc(-c2cc(-c3cccs3)nc3c2Cc2ccccc2-3)cc1`, the results for the inhibition in [3], in experiment [4] and in experiment [7] were 5.8%, 56% and 0%, respectively. Also, the IC50 in [5], in [6] and in experiment [8] was greater than 50 µM throughout.
For the compound `CO[C@@H]1[C@@H](OC(N)=O)[C@@H](O)[C@H](Oc2ccc3c(O)c(NC(=O)c4ccc(O)c(CC=C(C)C)c4)c(=O)oc3c2C)OC1(C)C`, the inhibition in [15] is 22.7%; in experiment [12] it was 55.9%; in [16], 33.3%.
As for `Oc1cccc(-c2cc(-c3ccoc3)nc3c2Cc2ccccc2-3)c1`, the inhibition in [1] amounted to 29.6%; in [3], 82.2%; in [4], 4.5%. Also, the IC50 in [2] is 2.91 µM; in experiment [5], 4.48 µM; in experiment [6], 1.24 µM; in experiment [8] it was 1.51 µM.
With `Oc1ccccc1-c1cc(-c2cccnc2)nc2c1Cc1ccccc1-2`, the inhibition was found to be 10.5% in experiment [1], 65.5% in experiment [3] and 0% in experiment [4]. In addition, the IC50 turned out to be 5.15 µM in experiment [2], 7.8 µM in experiment [5], 3.52 µM in [6] and 7.46 µM in experiment [8].
In the case of `CC[C@@]1(O)C(=O)OCc2c1cc1n(c2=O)Cc2cc3ccccc3nc2-1` [CAMPTOTHECIN], the IC50 in experiment [2] is 13.7 µM; in [5], 0.4 to 7.32 µM; in [6], 0.31 to 18.9 µM; in [9] it was 1.06 µM; in [11], 0.83 µM; in experiment [8] it was 0.11 to 2.09 µM.
Consider `Oc1cccc(-c2cc(-c3ccco3)nc3c2Cc2ccccc2-3)c1`, for which the inhibition in experiment [1] was found to be 36.9%; in experiment [3], 77.5%; in [4], 28.9%. The IC50 in experiment [2] was 1.07 µM; in [5] it was 6.27 µM; in [6] it was 1.58 µM; in experiment [8], 3.75 µM.
As to `Oc1ccc(-c2cc(-c3ccoc3)nc3c2Cc2ccccc2-3)cc1`, the inhibition was 28% in [1], 61.4% in experiment [3] and 1.4% in experiment [4]. Further, the IC50 in experiment [2] is 2.6 µM; in [5] it was 5.21 µM; in [6], 1.83 µM; in experiment [8] it was 6.01 µM.
As to `COc1cccc2c1C(=O)c1c(O)c3c(c(O)c1C2=O)C[C@@](O)(C(=O)CO)C[C@@H]3O[C@H]1C[C@H](N)[C@H](O)[C@H](C)O1` [DOXORUBICIN HYDROCHLORIDE], the IC50 is 1.34 µM in experiment [2]; 0.88 to 1.2 µM in [5]; 1.08 to 1.23 µM in [6]; 2.31 µM in experiment [9]; 4.96 µM in experiment [11]; 0.52 to 1 µM in [8].
Turning to `COc1cc(NS(C)(=O)=O)ccc1Nc1c2ccccc2nc2ccccc12`, the Activity result in experiment [17] is “Dose-dependent effect”.
For `c1ccc(-c2cc(-c3ccsc3)nc3c2Cc2ccccc2-3)cc1`, the inhibition in experiment [3] is 0.5%; in [4], 72.5%; in experiment [7], 0%. Besides, the 50% inhibitory concentration (IC50) in experiment [5], in experiment [6] and in [8] was greater than 50 µM each time.
With `Oc1ccc(-c2cc(-c3ccsc3)nc3c2Cc2ccccc2-3)cc1`, the inhibition in [1] is 65.9%; in experiment [3], 74.8%; in [4] it was 45.5%; in experiment [7], 2.5%. In addition, the IC50 in experiment [2] stood at 4.52 µM; in experiment [5] it was 4.9 µM; in experiment [6], 2.45 µM; in experiment [8] it was 3.35 µM.
